Results: PMC4334291 (Journal of Chemical Information and Modeling, 2014)

Key:
MDCK cells = assay: Mammalian cells growth/toxicity assay; type: cell-based, Canine; details: 30 μM, 1 day
Summary of the method: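 MDCK cells kept in DMEM with 10% FBS, penicillin/streptomycin and 2 mM L-glutamine. Seeded at 5.0 × 10^3 cells/well for 6 h (37 °C, 5% CO2), then starved overnight in 0.25% FBS DMEM. Exposed for 1 day to test compound at 30 μM or ampicillin 30 μM (negative control). CCK-8 added; A450 of WST-8 formazan read after 3 h. Four independent experiments, mean ± SEM, Dunnett's test.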

SH-SY5Y cells = assay: Mammalian cells growth/toxicity assay; type: cell-based, human; details: data not shown; 2 days
[1] = tested on: S. epidermidis ATCC 12228; assay: Bacterial growth assay, S. epidermidis; type: cell-based, Staphylococcus epidermidis; details: 100 μM, after 6 h
Summary of the method: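 Overnight culture at 37 °C and 300 rpm in 1% peptone, 1% beef extract, 0.5% NaCl (pH 7.1), diluted 15×. Grown at 37 °C and 300 rpm with test compound at 100 μM, 0.3% DMSO (negative control) or ampicillin 100 μg/mL (positive control). A595 read at 6 h. Four independent experiments, mean ± SEM, Bonferroni all-pair comparison.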

E. coli JM109 = assay: Bacterial growth assay, E. coli JM109; type: cell-based; details: data not shown
Summary of the method: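 JM109 culture handled as follows: overnight growth at 37 °C, 300 rpm, in 0.5% yeast extract/1% tryptone/0.5% NaCl medium (pH 7.0), then 10× dilution. Incubated at 37 °C, 300 rpm, in medium with test compound, 0.3% DMSO as negative control or ampicillin as positive control. Culture absorbance at 595 nm read after 4, 6 and 8 h.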

E. coli BL21 = assay: Bacterial growth assay, E. coli BL21; type: cell-based; details: 100 μM, 4 and 8 h
Summary of the method: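 E. coli BL21 grown overnight at 37 °C and 300 rpm in 0.5% yeast extract, 1% tryptone, 0.5% NaCl (pH 7.0), then diluted 10×. Grown at 37 °C and 300 rpm with test compound at 100 μM, 0.3% DMSO (negative control) or ampicillin 100 μM (positive control). A595 read at 4, 6 and 8 h. Four independent experiments, mean ± SEM, Dunnett's test.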

wild-type saDHFR = wild-type saDHFR (Staphylococcus aureus, UniProt P0A017); assay: S. aureus DHFR enzymatic assay; type: biochemical
Chain of wild-type saDHFR (P0A017 whole entry): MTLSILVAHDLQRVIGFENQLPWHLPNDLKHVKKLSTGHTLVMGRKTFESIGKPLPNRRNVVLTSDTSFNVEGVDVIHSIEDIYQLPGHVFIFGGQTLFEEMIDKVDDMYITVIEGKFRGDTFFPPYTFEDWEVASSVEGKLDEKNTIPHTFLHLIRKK

Solubility in DMSO = type: physicochemical; details: at 100 μM in DMSO

With `O=C(O)CN1C(=O)C(=C2C(=O)N(Cc3ccc(Cl)cc3)c3ccccc32)SC1=S` [KB1, {5-[1-(4-chlorobenzyl)-2-oxo-1,2-dihydro-3H-indol-3-ylidene]-4-oxo-2-thioxo-1,3-thiazolidin-3-yl}acetic acid] the “Toxic effects on MDCK cells” value (MDCK cells) was “did not show any toxic effects”, the “Cell death induced in SH-SY5Y cells” value (SH-SY5Y cells) was 43.3% and the “Inhibitory effect on the growth of S. epidermidis” value [1] was “strong inhibitory effects”. The “Inhibitory effect on the growth of E. coli JM109” value (E. coli JM109) was “did not show inhibitory effects” and the “Inhibitory effect on the growth of E. coli BL21” value (E. coli BL21) was “did not show inhibitory effects”.

In the case of `O=C(O)CCCN1C(=O)C(=C2C(=O)N(Cc3ccc(Cl)cc3)c3ccccc32)SC1=S` [KBS1, 4-{5-[1-(4-chlorobenzyl)-2-oxo-1,2-dihydro-3H-indol-3-ylidene]-4-oxo-2-thioxo-1,3-thiazolidin-3-yl}butanoic acid], the “Toxic effects on MDCK cells” value (MDCK cells) is reported as “weak toxic effect”, the “Cell death induced in SH-SY5Y cells” value (SH-SY5Y cells) is reported as 35.4–52.1% and the “Inhibitory effect on the growth of S. epidermidis” value [1] is reported as “significant inhibitory effects”. For the same compound, the IC50 (wild-type saDHFR) was 460 ± 170 nM, the “Inhibitory effect on the growth of E. coli JM109” value (E. coli JM109) was “no inhibitory effects” and the “Inhibitory effect on the growth of E. coli BL21” value (E. coli BL21) was “no inhibitory effects”.

For `Cc1ccc(CN2C(=O)C(=C3SC(=S)N(CC(=O)O)C3=O)c3ccccc32)cc1` [KBS2, {5-[1-(4-methylbenzyl)-2-oxo-1,2-dihydro-3H-indol-3-ylidene]-4-oxo-2-thioxo-1,3-thiazolidin-3-yl}acetic acid], the “Solubility in DMSO” value (Solubility in DMSO) was “not soluble”.

In the case of `O=C(O)CN1C(=O)C(=C2C(=O)N(Cc3ccccc3Cl)c3ccccc32)SC1=S` [KBS3, {5-[1-(2-chlorobenzyl)-2-oxo-1,2-dihydro-3H-indol-3-ylidene]-4-oxo-2-thioxo-1,3-thiazolidin-3-yl}acetic acid], the “Toxic effects on MDCK cells” value (MDCK cells) is reported as “did not exhibit toxic effects”, the “Cell death induced in SH-SY5Y cells” value (SH-SY5Y cells) is reported as 35.4–52.1% and the “Inhibitory effect on the growth of S. epidermidis” value [1] is reported as “significant inhibitory effects”. The “Inhibitory effect on the growth of E. coli JM109” value (E. coli JM109) was “no inhibitory effects” and the “Inhibitory effect on the growth of E. coli BL21” value (E. coli BL21) was “no inhibitory effects”.

In the case of `O=C(O)CCN1C(=O)C(=C2C(=O)N(Cc3ccc(F)cc3)c3ccccc32)SC1=S` [KBS4, 3-{5-[1-(4-fluorobenzyl)-2-oxo-1,2-dihydro-3H-indol-3-ylidene]-4-oxo-2-thioxo-1,3-thiazolidin-3-yl}propanoic acid], the “Toxic effects on MDCK cells” value (MDCK cells) is reported as “did not exhibit toxic effects”, the “Cell death induced in SH-SY5Y cells” value (SH-SY5Y cells) is reported as 35.4–52.1% and the “Inhibitory effect on the growth of S. epidermidis” value [1] is reported as “significant inhibitory effects”. For the same compound, the “Inhibitory effect on the growth of E. coli JM109” value (E. coli JM109) was “no inhibitory effects” and the “Inhibitory effect on the growth of E. coli BL21” value (E. coli BL21) was “no inhibitory effects”.

In the case of `CCOCCCN1C(=O)C(=C2C(=O)N(Cc3ccc(Cl)cc3)c3ccccc32)SC1=S` [KBS5, 1-(4-chlorobenzyl)-3-[3-(3-ethoxypropyl)-4-oxo-2-thioxo-1,3-thiazolidin-5-ylidene]-1,3-dihydro-2H-indol-2-one], the “Inhibitory effect on the growth of S. epidermidis” value [1] is reported as “inactive”.
